From ChEMBL document CHEMBL1137213, “New substituted piperazines as ligands for melanocortin receptors. Correlation to the X-ray structure of "THIQ"” (J Med Chem, 2004)

Assays:
[1] = target: Melanocortin receptor 3 (Homo sapiens, UniProt P41968); experiment: Binding affinity towards Melanocortin 3 receptor using [125I]NDP-MSH
Procedure, shortened: (§1)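 Human MC1, MC3, MC4 or MC5 receptor expressed in Sf9 cells by recombinant virus infection for 72 h; membranes prepared from these cells. Membranes (10 µg protein/100 µL) incubated with [125I]NDP-MSH and competing unlabeled ligand in 20 mM K-Hepes pH 7.4, 5 mM NaCl, 1 mM CaCl2, 0.5 mM MgCl2, 0.5 mg/mL BSA for 3 h at 25 °C. Ended by filtration through glass-fiber filters. Nonspecific binding set with 3 µM NDP-MSH.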

[2] = target: Melanocortin receptor 4 (Homo sapiens, UniProt P32245); experiment: Binding affinity towards Melanocortin 4 receptor using [125I]NDP-MSH; procedure, shortened: as §1
[3] = target: Melanocyte-stimulating hormone receptor (Homo sapiens, UniProt Q01726); experiment: Binding affinity towards Melanocortin 1 receptor using [125I]NDP-MSH; procedure, shortened: as §1
[4] = target: Melanocortin receptor 5 (Homo sapiens, UniProt P33032); experiment: Binding affinity towards Melanocortin 5 receptor using [125I]NDP-MSH; procedure, shortened: as §1
Chain of Melanocortin receptor 5 (P33032 whole entry): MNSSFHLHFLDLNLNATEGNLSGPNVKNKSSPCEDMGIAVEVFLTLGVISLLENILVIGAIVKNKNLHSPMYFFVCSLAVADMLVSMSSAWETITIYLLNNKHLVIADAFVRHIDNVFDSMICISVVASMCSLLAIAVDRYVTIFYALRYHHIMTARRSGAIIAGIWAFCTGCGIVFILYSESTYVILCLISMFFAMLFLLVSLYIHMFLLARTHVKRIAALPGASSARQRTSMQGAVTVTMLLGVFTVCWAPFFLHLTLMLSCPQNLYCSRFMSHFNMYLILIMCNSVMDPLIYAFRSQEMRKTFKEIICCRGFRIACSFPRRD

Chain of Melanocyte-stimulating hormone receptor (Q01726 whole entry): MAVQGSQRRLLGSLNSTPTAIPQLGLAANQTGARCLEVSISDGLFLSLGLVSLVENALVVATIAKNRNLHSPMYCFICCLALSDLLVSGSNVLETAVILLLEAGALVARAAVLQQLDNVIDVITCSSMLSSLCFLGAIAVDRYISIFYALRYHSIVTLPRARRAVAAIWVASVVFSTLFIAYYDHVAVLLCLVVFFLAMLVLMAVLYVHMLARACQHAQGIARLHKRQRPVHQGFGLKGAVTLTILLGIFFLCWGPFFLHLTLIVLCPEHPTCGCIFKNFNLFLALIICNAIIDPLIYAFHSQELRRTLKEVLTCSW
Chain of Melanocortin receptor 3 (P41968 whole entry): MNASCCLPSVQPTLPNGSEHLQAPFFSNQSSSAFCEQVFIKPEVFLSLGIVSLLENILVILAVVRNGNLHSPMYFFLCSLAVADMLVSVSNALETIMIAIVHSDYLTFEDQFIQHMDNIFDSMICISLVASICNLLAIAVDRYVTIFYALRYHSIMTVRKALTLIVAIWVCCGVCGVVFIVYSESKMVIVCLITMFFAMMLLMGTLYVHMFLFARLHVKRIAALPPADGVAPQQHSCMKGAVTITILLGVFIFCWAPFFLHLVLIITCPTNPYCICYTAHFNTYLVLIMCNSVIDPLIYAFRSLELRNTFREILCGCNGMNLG
Chain of Melanocortin receptor 4 (P32245 whole entry): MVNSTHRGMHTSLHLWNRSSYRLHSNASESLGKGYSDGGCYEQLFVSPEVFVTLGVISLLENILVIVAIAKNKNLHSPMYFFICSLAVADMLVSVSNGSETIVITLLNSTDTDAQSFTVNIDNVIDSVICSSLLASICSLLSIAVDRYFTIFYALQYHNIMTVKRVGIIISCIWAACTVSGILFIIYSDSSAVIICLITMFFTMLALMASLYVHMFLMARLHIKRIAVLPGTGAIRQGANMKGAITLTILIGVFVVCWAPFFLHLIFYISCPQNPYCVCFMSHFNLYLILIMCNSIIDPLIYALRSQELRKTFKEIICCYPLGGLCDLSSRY

With `O=C(N[C@H](Cc1ccc(Cl)cc1)C(=O)N1CC[N+]([O-])(c2ccccc2)CC1)C1Cc2ccccc2CN1` (stereo partly specified) the Ki [1] was 35 µM, the Ki [2] was 169 µM and the Ki [3] was 36 µM. For the same molecule, the Ki [4] was 94 µM.
`O=C(N[C@H](Cc1ccc(Cl)cc1)C(=O)N1CCN([C@@H]2CCCC[C@H]2n2cncn2)CC1)C1Cc2ccccc2CN1` (stereo partly specified) gave a Ki [1] of 4.4 µM, a Ki [3] of 2 µM and a Ki [4] of 9.8 µM.
In the case of `O=C(N[C@H](Cc1ccc(Cl)cc1)C(=O)N1CCN(c2ccccc2)CC1)C1Cc2ccccc2CN1` (stereo partly specified), the Ki [1] is reported as 15 µM, the Ki [2] is reported as 30 µM and the Ki [3] is reported as 13 µM. For the same molecule, the Ki [4] was 17 µM.
In the case of `O=C(N[C@H](Cc1ccc(Cl)cc1)C(=O)N1CCC(Cn2cncn2)(C2CCCCC2)CC1)[C@H]1Cc2ccccc2CN1`, the Ki [4] is reported as 5 µM.
In the case of `O=C(N[C@H](Cc1ccc(Cl)cc1)C(=O)N1CCN(C2CCCCC2)CC1)C1Cc2ccccc2CN1` (stereo partly specified), the Ki [1] is reported as 6.8 µM, the Ki [2] is reported as 1.4 µM and the Ki [3] is reported as 11 µM. It also gave a Ki [4] of 8.2 µM.
For `O=C(N[C@H](Cc1ccc(Cl)cc1)C(=O)N1CCN(C2(Cn3cncn3)CCCCC2)CC1)C1Cc2ccccc2CN1` (stereo partly specified), the Ki [1] was 5.6 µM, the Ki [2] was 1 µM and the Ki [3] was 3.2 µM. For the same molecule, the Ki [4] was 14 µM.
Molecule `O=C(N[C@H](Cc1ccc(Cl)cc1)C(=O)N1CCN(C2CCCCC2Cn2cncn2)CC1)C1Cc2ccccc2CN1` (stereo partly specified) has a Ki [1] of 5.2 µM, a Ki [2] of 0.39 µM and a Ki [3] of 2 µM. The Ki [4] was 16 µM.
In the case of `O=C(N[C@H](Cc1ccc(Cl)cc1)C(=O)N1CC[N+]([O-])(C2CCCCC2)CC1)C1Cc2ccccc2CN1` (stereo partly specified), the Ki [1] is reported as 114 µM, the Ki [2] is reported as 57 µM and the Ki [3] is reported as 152 µM. For the same molecule, the Ki [4] was 102 µM.
Work on `O=C(N[C@H](Cc1ccc(Cl)cc1)C(=O)N1CCN(C2(Cn3cncn3)CCCC2)CC1)C1Cc2ccccc2CN1` (stereo partly specified) yielded a Ki [1] of 8.8 µM, a Ki [2] of 1.5 µM and a Ki [3] of 0.53 µM. The Ki [4] was 18 µM.
For `O=C(N[C@H](Cc1ccc(Cl)cc1)C(=O)N1CCN([C@H]2CCCC[C@@H]2n2cncn2)CC1)C1Cc2ccccc2CN1` (stereo partly specified), the Ki [1] was 6.5 µM, the Ki [2] was 0.86 µM and the Ki [3] was 2.2 µM. The Ki [4] was 17 µM.
